The source of these data is ChEMBL document CHEMBL2424614, “A novel p-terphenyl derivative inducing cell-cycle arrest and apoptosis in MDA-MB-435 cells through topoisomerase inhibition” (Eur J Med Chem, 2013).

Active and inactive are the calls of the source. The calls are words filed in the database; no cut-off is given here.

Assay [1] relates to MDA-MB-435. The assay can be described thus: Cell cycle arrest in human MDA-MB-435 cells assessed as increase in cyclin B1 expression at 0.25 to 1 uM after 12 to 24 hrs by Western blotting analysis. Format: functional, cell-based. The method, boiled down:
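Treated MDA-MB-435 cells lysed in ice-cold Tris-HCl pH 7.4 buffer with Triton, phosphatase and protease inhibitors. Lysates clarified, boiled in SDS loading buffer, run on 8-12% SDS-PAGE and blotted. Membranes blocked in 5% skim milk, probed with primary antibodies, then peroxidase secondaries with ECL detection. β-actin as loading control.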
In general terms: A western blot detects proteins with antibodies after separation by electrophoresis.

The test system of assay [2] is MDA-MB-435. Put plainly: Cell cycle arrest in human MDA-MB-435 cells assessed as accumulation at G2/M phase at 0.5 uM after 24 hrs by propidium iodide staining-based flow cytometry (reference value: 14.05%). The assay is classed as functional. A general note: A flow cytometer gives signals particle by particle.
The target of assay [3] is DNA topoisomerase 2-alpha (Homo sapiens) (UniProt P11388). Put plainly: Induction of recombinant human DNA topoisomerase 2-alpha poisoning activity using pBR322 as substrate assessed as appearance of linear DNA at 100 uM after 30 mins by Agarose gel electrophoresis. Summed up:
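Same format as the Topo IIα inhibition assay: 0.5 µg supercoiled pBR322 with 1 unit recombinant human Topo IIα. Incubated 37 °C for 30 min, stopped with 10% SDS, then proteinase K (50 µg/mL) for 20 min. Run on 1% agarose gel containing ethidium bromide, 5 V/cm, 2 h, TAE. Linear and nicked open circular DNA positions scored. At least duplicate.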

For assay [4], the system named is MDA-MB-435. The assay can be described thus: Induction of apoptosis in human MDA-MB-435 cells assessed as late apoptotic cells at 0.5 uM after 24 hrs by annexin-V FITC/propidium iodide staining-based flow cytometry (reference value: 0.34 +/- 0.08%). The assay is classed as functional. The method, boiled down: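 MDA-MB-435 cells treated 24 h, stained with annexin V-FITC/PI per kit instructions, analysed by flow cytometry. Quadrant statistics: lower right taken as apoptotic, upper right as necrotic or post-apoptotic necrotic. Representative of three similar experiments.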

Assay [5] deals with MDA-MB-435. The assay can be described thus: Cell cycle arrest in human MDA-MB-435 cells assessed as accumulation at G2/M phase at 0.25 uM after 24 hrs by propidium iodide staining-based flow cytometry (reference value: 14.05%). Format: functional.

Sequence of DNA topoisomerase 2-alpha (Homo sapiens) (P11388 whole entry): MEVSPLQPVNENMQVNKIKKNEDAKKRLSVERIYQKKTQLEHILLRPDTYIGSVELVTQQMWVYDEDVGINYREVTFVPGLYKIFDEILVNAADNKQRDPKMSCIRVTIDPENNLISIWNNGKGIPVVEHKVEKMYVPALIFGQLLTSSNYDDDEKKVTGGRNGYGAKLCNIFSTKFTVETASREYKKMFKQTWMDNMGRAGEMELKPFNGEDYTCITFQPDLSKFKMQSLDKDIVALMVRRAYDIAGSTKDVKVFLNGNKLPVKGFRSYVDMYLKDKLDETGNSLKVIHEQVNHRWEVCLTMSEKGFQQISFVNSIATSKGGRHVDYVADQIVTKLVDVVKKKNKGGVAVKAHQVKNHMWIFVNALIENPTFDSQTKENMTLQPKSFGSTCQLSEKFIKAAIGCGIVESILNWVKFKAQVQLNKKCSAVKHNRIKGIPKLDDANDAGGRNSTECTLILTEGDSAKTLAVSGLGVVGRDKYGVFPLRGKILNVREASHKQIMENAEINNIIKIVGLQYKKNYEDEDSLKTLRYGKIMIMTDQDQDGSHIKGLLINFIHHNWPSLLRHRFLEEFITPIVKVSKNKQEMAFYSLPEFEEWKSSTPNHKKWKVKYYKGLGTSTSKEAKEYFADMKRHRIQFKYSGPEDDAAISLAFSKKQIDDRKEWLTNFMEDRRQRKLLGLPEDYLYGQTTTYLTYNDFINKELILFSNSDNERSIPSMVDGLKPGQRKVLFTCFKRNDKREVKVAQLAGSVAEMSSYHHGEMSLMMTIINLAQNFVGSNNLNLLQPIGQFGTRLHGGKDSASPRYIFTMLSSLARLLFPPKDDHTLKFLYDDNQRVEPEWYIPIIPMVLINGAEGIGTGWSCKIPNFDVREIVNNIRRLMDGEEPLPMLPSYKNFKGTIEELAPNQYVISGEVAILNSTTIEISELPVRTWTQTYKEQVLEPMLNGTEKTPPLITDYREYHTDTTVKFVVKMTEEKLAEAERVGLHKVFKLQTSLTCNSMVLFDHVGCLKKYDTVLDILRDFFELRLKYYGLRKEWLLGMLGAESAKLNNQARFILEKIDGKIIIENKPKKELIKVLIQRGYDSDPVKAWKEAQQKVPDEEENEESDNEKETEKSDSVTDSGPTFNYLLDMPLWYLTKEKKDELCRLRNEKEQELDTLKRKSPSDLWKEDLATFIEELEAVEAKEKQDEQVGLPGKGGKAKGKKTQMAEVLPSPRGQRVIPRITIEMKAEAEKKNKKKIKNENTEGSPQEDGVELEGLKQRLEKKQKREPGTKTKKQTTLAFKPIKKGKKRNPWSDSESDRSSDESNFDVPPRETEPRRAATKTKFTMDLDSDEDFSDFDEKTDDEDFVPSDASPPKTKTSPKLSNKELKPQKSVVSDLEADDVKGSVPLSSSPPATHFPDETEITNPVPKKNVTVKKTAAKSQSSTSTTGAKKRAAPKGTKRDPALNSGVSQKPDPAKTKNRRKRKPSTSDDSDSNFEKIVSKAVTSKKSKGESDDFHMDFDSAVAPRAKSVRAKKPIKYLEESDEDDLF

Turning to `Oc1ccc(-c2ccc(-c3ccc(O)c(O)c3)cc2)cc1`, the outcome in assay [1] was Active. Further, the results for the Activity in assay [2], in assay [4] and in assay [5] were 38.41%, 7.79% and 16.24%, respectively. In addition, the result in assay [3] was inactive.
